Source: PubChem BioAssay
PAX8 reporter: inhibitors of PAX8 transcriptional activity in RMG-I cells; RMG-I TPO-luciferase reporter, SteadyGlo, 24 h; inhibition, % at 12.6 µM; hit rate 1.2% among 360,000; AID 652154;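 active = mean replicate inhibition at least 60% with every replicate also reaching 60%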;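 also: luciferase light reporting Pax8 driven TPO promoter activity; plate controls were median of neutral control wells for no effect and mitoxantrone controls for full effect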
Glyco luc inh: N-linked glycosylation inhibition; AID 588692; D54 ERlucT glycosylation luciferase reporter, 24 h; percent of 100 nM tunicamycin response; reporter increase, % at 12.5 µM; hit rate 0.23% among 360,000;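 active = mean luciferase reporter signal, scaled so untreated is 0 and the glycosylation-blocking control 100, at or above a set limit in every replicate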;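 also: luciferase carries N-glycosylation sites so blocking glycosylation raises the light; 0% = median of neutral control wells and 100% = median of 100 nM tunicamycin wells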
FN deposition inh: fibronectin deposition inhibition; inhibition, % at 12.6 µM; hit rate 0.086% among 350,000; AH1F fibroblasts, Alexa488-fibronectin deposition fluorescence, overnight; AID 743247;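 active = mean inhibition across replicates of 30% or more, regardless of how many single replicates reach that level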;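 also: positive control wells lacked labelled fibronectin entirely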
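Material: AH1F fibroblast monolayer depositing Alexa488-labelled fibronectin into matrix | Input: 10000 AH1F cells/well | Medium: DMEM plus 2% serum, read in PBS | Reagent: Alexa488-fibronectin, 24 nM final in well | Compound dosing: One dose per compound, pinned | Schedule: 1 h adhesion, overnight exposure | Measured by: Fluorescence at 485 nm excitation, 525 nm emission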
MLL AF4-AF9 inh: inhibitors of human MLL-AF4/AF9 interaction; inhibition, % at 10 µM; P42568; AlphaScreen, biotin-AF4 peptide binding to FLAG-AF9; hit rate 0.47% among 350,000;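 active = every replicate reaching a set inhibition limit, whatever the replicate mean, cut at about 25% in these data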;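 also: 0% = plate neutral control median and 100% = total signal loss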
Target sequence (P42568 whole entry, looked up): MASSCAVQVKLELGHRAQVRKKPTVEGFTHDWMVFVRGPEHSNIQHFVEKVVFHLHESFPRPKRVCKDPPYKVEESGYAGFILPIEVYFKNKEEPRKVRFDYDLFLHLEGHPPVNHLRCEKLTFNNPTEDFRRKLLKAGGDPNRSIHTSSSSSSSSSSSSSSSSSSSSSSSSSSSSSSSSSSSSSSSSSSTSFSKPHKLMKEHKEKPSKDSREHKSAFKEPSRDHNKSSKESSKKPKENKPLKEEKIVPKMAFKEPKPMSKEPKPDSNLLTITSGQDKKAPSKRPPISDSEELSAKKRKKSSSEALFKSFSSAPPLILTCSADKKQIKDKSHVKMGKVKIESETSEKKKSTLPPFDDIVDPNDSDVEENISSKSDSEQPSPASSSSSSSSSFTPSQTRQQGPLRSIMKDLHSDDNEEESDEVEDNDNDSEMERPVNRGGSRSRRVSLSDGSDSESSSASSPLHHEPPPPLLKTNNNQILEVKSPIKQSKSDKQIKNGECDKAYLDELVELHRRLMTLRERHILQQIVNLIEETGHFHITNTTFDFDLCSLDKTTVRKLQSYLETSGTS
Env fusion inh: blocks HIV Env-driven cell-cell fusion; HeLa-JRFL Env/CEM21 cell fusion, luciferase; inhibition, % at 12.3 µM; hit rate 1.1% among 360,000; AID 651610;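 active = mean replicate inhibition score of at least 50 and every replicate individually at or above 50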;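 also: 0% = plate neutral controls and 100% = maraviroc near 300 nM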
EWS-Fli block: inhibitors of EWS/Fli oncoprotein transcriptional activity; A673 NR0B1-luciferase reporter, viability-normalised; inhibition, % at 12.6 µM; hit rate 0.67% among 350,000; AID 651661;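 active = mean inhibition of at least 50% after viability correction, with every replicate also passing that limit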;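 also: firefly luciferase signal divided by Alamar Blue viability fluorescence both relative to DMSO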
* marks the source's active call; other numbers are inactive results; [ ] = dose if it differs, or a comment. In the library only some 2.5% were active in any assay of this set; here they are far more common.

`COc1ccc2c3c(n(C)c2c1)[C@H](CO)NCC31CCN(Cc2ccc(-c3ccccn3)cc2)CC1` gave MLL AF4-AF9 inh 30* and EWS-Fli block 10.
Screening COc1ccc(NC(=O)Nc2ccc3c(c2)C(=O)N([C@@H](C)CO)C[C@H](C)[C@H](CN(C)Cc2ccncc2)OCCCC[C@H](C)O3)cc1 returned PAX8 reporter -3, MLL AF4-AF9 inh 5, Env fusion inh 88*[16.7 µM] and EWS-Fli block 1.
`CC(C)CC#Cc1ccc2c(c1)O[C@H](CN(C)S(=O)(=O)c1ccc(F)cc1)[C@@H](C)CN([C@H](C)CO)S2(=O)=O` gave PAX8 reporter 12, FN deposition inh -15, MLL AF4-AF9 inh 1, Env fusion inh 0[16.7 µM] and EWS-Fli block 23.
`C[C@H]1CCCCO[C@@H](CN(C)Cc2ccc3c(c2)OCO3)[C@@H](C)CN([C@@H](C)CO)C(=O)c2cc(NC(=O)Nc3ccc4c(c3)OCO4)ccc2O1` gave PAX8 reporter 10, FN deposition inh 6, MLL AF4-AF9 inh 16, Env fusion inh 84*[16.7 µM] and EWS-Fli block 16.
For C[C@H]1CN([C@@H](C)CO)S(=O)(=O)c2ccc(-c3ccccc3)cc2O[C@@H]1CN(C)C(=O)C1CCC1 the results were Env fusion inh 17[16.7 µM] and EWS-Fli block 1.
C[C@H]1CN([C@@H](C)CO)C(=O)c2cccc(NS(=O)(=O)c3ccc(Cl)cc3)c2O[C@H]1CN(C)C(=O)Nc1ccc(C(F)(F)F)cc1 was read as MLL AF4-AF9 inh 0 and EWS-Fli block 29.
Cc1noc(C)c1NC(=O)Nc1ccc2c(c1)C(=O)N([C@H](C)CO)C[C@H](C)[C@@H](CN(C)Cc1ccc3c(c1)OCO3)O2 was read as PAX8 reporter -8, MLL AF4-AF9 inh -2 and EWS-Fli block 7.
For CC(C)OC(=O)c1ccc(NCc2cc(O)ccc2O)cc1 the results were PAX8 reporter 40, Glyco luc inh -7, FN deposition inh 10, MLL AF4-AF9 inh 8, Env fusion inh -67 and EWS-Fli block 69*.
For O=C(CN1C(=O)c2ccccc2S1(=O)=O)c1ccc(F)c(F)c1 the results were PAX8 reporter 64*, Glyco luc inh -21, MLL AF4-AF9 inh -1, Env fusion inh 41 and EWS-Fli block 35.
O=C(C[C@H]1CC[C@H](NC(=O)CN2CCOCC2)[C@H](CO)O1)NCc1cccc(F)c1 was read as PAX8 reporter 11, FN deposition inh 5, MLL AF4-AF9 inh 0, Env fusion inh 9[16.7 µM] and EWS-Fli block -4.
For CCCNC(=O)N1CC2(CN(C(=O)C3CCC3)C2)c2c([nH]c3cc(OC)ccc23)[C@H]1CO the results were MLL AF4-AF9 inh 0 and EWS-Fli block -10.
COc1ccc(-c2cc(C(=O)NCc3ccco3)c3ccccc3n2)cc1OC was read as PAX8 reporter -12, Glyco luc inh 2, FN deposition inh 0, MLL AF4-AF9 inh -4, Env fusion inh 6 and EWS-Fli block 14.
CN(C)c1ccc2nc3ccc(=O)cc-3sc2c1 was read as Glyco luc inh -8, FN deposition inh 1, MLL AF4-AF9 inh 66*, Env fusion inh 66* and EWS-Fli block 36.
CCCCC(=NCCc1c(C)[nH]c2ccc(OC)cc12)C1=C(O)CC(c2ccccc2)CC1=O (stereo not given) was read as PAX8 reporter 54, Glyco luc inh 15, FN deposition inh 11, MLL AF4-AF9 inh 5, Env fusion inh -248 and EWS-Fli block 55*.
`O=C(COC(=O)c1ccc2ncsc2c1)Nc1ncc(Cl)cc1Cl` gave PAX8 reporter 8, Glyco luc inh 3, FN deposition inh 3 and Env fusion inh -1.
